F508del corr = CFTR F508del correction in bronchial cells; activity (quench increase), % at 7.58 µM; CFBE cells, YFP halide quenching; stimulated with forskolin plus potentiator P3; % fluorescence drop versus neutral controls; 350,000 compounds, 0.36% hits; AID 720511;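 active means mean added fluorescence quench of at least 8% versus neutral control, with both replicates also reaching 8%; inconclusive means only one of the mean or replicate conditions met; inactive means mean below 8% and not both replicates reaching 8%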;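 further: cells transiently co-express mutant CFTR-F508del with the halide-sensitive YFP; corrector assay measuring rescue of mutant channel to the surface after 24 h compound exposure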
Cneo AK release = Cryptococcus neoformans lysis via adenylate kinase release; lysis activity, % at 15 µM; C. neoformans lysis, adenylate kinase release luminescence, 4 h; normalised: neutral wells 0, clomiphene wells 100; 360,000 compounds, 0.2% hits;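 active means mean lysis activity across replicates of at least 80%, whatever share of replicates individually reach that level; inactive means mean lysis activity below 80%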
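Material: C. neoformans cells; Schedule: 4 h static compound exposure, 37 °C, read 1 h post-reagent; Measured by: adenylate kinase release luminescence; Read-out: signal increase indicating cell lysis; Controls: Clomiphene as positive lysis control.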
DENV2 CPE rescue = DENV2-induced cell death inhibition; DENV2-infected cells, cytopathic effect rescue, plate reader; CPE inhibition, % at 9.99 µM; 350,000 compounds, 1.7% hits; in the data active means CPE inhibition above about 20%, passing the limit was not always enough; inconclusive means no clear call, values can overlap the other calls; tested in BHK-21 cells;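 further: 0% = median of neutral control wells and 100% = median of positive control wells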
PDI inh = blocks human protein disulfide isomerase activity | P07237 | PDI insulin aggregation turbidity, A650, 90 min | inhibition, % at 10 µM | 350,000 compounds, 0.052% hits | AID 588391;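 active means mean inhibition across replicates of 30% or more, whatever share of single replicates reach that level; inconclusive means mean inhibition below 30% while every single replicate reaches 30%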
ERp5 block = ERp5 (human) disulfide isomerase inhibition; ERp5 insulin aggregation, absorbance 650 nm, 90 min; inhibition, % at 9.99 µM; Q15084; 350,000 compounds, 0.05% hits;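 active means mean replicate inhibition above about 25%, with every replicate also reaching it, limit read from the data, passing the limit was not always enough; inconclusive means only one of those two criteria met; inactive means neither criterion met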
Target sequence (Q15084 whole entry, looked up): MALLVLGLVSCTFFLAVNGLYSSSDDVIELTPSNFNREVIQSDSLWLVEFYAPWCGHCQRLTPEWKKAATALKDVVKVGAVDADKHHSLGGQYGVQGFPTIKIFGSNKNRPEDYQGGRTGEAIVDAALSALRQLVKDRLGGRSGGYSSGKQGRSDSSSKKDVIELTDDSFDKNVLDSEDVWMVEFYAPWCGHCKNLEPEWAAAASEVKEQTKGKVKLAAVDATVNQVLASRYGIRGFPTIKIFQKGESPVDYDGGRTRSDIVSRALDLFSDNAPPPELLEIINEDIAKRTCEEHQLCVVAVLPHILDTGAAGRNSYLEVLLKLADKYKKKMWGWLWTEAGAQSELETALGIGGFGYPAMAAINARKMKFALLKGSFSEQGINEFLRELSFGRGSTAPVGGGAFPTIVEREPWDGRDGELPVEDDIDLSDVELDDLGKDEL
Statin myotox sup = suppressors of simvastatin-induced myotoxicity in C2C12 myotubes; ATP luminescence, 48 h; scaled: DMSO 0, geranylgeraniol control 100; rescue of ATP level, % at 7.49 µM; 330,000 compounds, 0.78% hits;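 active means mean ATP rescue above about 67%, or every replicate alone reaching that limit, limit read from the data, passing the limit was not always enough; inconclusive means no clear call, values can overlap the other calls; inactive means mean under the limit and some replicate under it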;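 further: myotubes were challenged with 10 µM simvastatin during compound exposure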
* hit, by the source's call; ? = inconclusive; · = no result given; ! = not confirmed by another sample. A selection: hits, their analogues and other compounds. The true share with any hit is near 2.3%.

SMILES	F508del corr	Cneo AK release	DENV2 CPE rescue	PDI inh	ERp5 block	Statin myotox sup
CC(C)c1[nH]nc2c1C(C(C)C)C(C#N)=C(N)O2 (stereo not given)	·	0.2	·	5.4	·	71.9*
CCCC(=O)Nc1ccc2c(c1)C(=O)N(C)[C@H]1CC[C@@H](CC(=O)Nc3ccccc3)O[C@@H]1CO2	0.8	-1.7	-3.1	·	-5.0	-8.6
O=C(N[C@@H]1CC[C@@H](CCn2cc(-c3ccccn3)nn2)O[C@@H]1CO)c1ccc(F)cc1	-3.9	77.9	13.0	·	-3.1	-2.8
CCOc1ccc(NN=C(C(=O)OC)C(=O)OC)c([N+](=O)[O-])c1	-0.7	8.5	37.0*	-2.2	8.6	·
Cc1noc(C)c1NC(=O)Nc1ccc2c(c1)CC(=O)N([C@H](C)CO)C[C@H](C)[C@@H](CN(C)C(=O)NC(C)C)O2	0.2	-2.3	-11.7	·	·	19.1
CN(C)CC#Cc1ccc([C@H]2[C@H](CO)N3CCCCN(C(=O)c4ccc5c(c4)OCO5)C[C@@H]23)cc1	-1.1	-1.1	?	·	-0.1	-13.6
CCCN1[C@@H]2c3cccc(=O)n3C[C@H]1[C@H](CO)[C@H]2C(=O)N[C@H](C)c1ccccc1	0.6	·	3.7	·	12.9	·
C[C@H](CO)N1C[C@H](C)[C@@H](CN(C)C(=O)CN2CCOCC2)Oc2ncc(-c3cncnc3)cc2C1=O	0.0	0.8	15.8	3.7	3.5	3.5
CNC[C@H]1Oc2ccc(NC(=O)NC(C)C)cc2C(=O)N([C@@H](C)CO)C[C@@H]1C	-0.9	1.9	28.3*	·	-3.5	-6.0
COc1ccccc1C#Cc1ccc2c(c1)[C@H]1[C@H](CCN1C(=O)c1ccccc1)[C@H](CO)N2	1.3	-3.1	3.7	·	-0.7	-38.8
O=C(c1cccs1)N1CCN(C2CCCCC2)CC1	·	-1.2	·	3.7	·	1.3
CCOc1ccc(OCCC(=O)NNC(=O)c2nn(C)c(=O)c3ccccc23)cc1	1.2	-2.1	-4.2	-4.5	-8.9	0.3
CCC(=O)Nc1ccc2c(c1)C(=O)N(C)C[C@@H](OC)[C@H](C)CN(CC1CCOCC1)[C@@H](C)CO2	1.4	0.1	·	·	·	-1.7
O=C(CC12CC3CC(CC(C3)C1)C2)N1CCOCC1	·	0.6	·	-8.8	·	115.3*
COc1ccccc1S(=O)(=O)N[C@@H]1CC[C@H](CCNC(=O)C2CCOCC2)O[C@@H]1CO	-1.3	51.5	18.2	·	-1.7	16.1
Cc1ccc(C)c(NC(=O)CSc2nc3c(c(=O)n2C)SC(C)C3)c1 (stereo not given)	8.7*	-2.8	-2.1	2.6	10.3	5.6
C[C@@H]1CN([C@@H](C)CO)C(=O)c2cccc(NC(=O)Nc3ccc(F)cc3)c2O[C@H]1CN(C)CC1CCCCC1	3.0	-4.4	-1.3	·	1.8	38.3
C[C@@H]1CN([C@H](C)CO)C(=O)c2cc(NS(=O)(=O)c3cn(C)cn3)ccc2O[C@@H](C)CCCCO[C@@H]1CN(C)C	-1.2	-1.4	0.2	·	1.1	·
CCCNC(=O)N1C[C@H](O)COC[C@@H]2O[C@@H](CC(=O)N3CCOCC3)CC[C@H]21	-3.3	-0.8	107.8*	·	2.9	-4.5
COc1ccc(CN(C)C[C@@H]2OCCCC[C@H](C)Oc3ccc(NS(=O)(=O)c4cn(C)cn4)cc3C(=O)N([C@H](C)CO)C[C@H]2C)cc1	1.9	-0.4	10.5	·	0.0	·
CCC(=O)N(C)C[C@H]1Oc2cc(-c3ccc(C#N)cc3)ccc2S(=O)(=O)N([C@@H](C)CO)C[C@@H]1C	0.5	-0.9	-3.1	·	85.4*	22.7
C[C@H]1CN([C@@H](C)CO)S(=O)(=O)c2ccc(Br)cc2O[C@H]1CN(C)S(=O)(=O)c1ccccc1F	1.0	103.7*!	2.7	1.5	4.1	6.9
C[C@@H]1CN([C@H](C)CO)C(=O)Cc2cc(NC(=O)NC3CCCCC3)ccc2O[C@H]1CN(C)CC1CCCCC1	1.7	·	24.9*	·	0.0	13.3
O=C(c1cccc(S(=O)(=O)N2CCCC2)c1)N1CCCC(C(F)(F)F)C1 (stereo not given)	1.6	-1.1	14.4	-5.2	4.5	-2.6
OC[C@@H]1[C@@H](c2ccc(-c3ccccc3F)cc2)[C@@H]2CN(Cc3ccncc3)CCCCN12	-0.3	-1.1	22.3*	·	·	·
SMILES	F508del corr	Cneo AK release	DENV2 CPE rescue	PDI inh	ERp5 block	Statin myotox sup
CCS(=O)(=O)N1CCCC(C(=O)NCCc2ccccc2)C1 (stereo not given)	·	·	·	19.8	·	·
Cn1c(SCC(=O)c2cc3ccccc3o2)nnc1-c1ccccc1	-2.1	-7.4	66.8*	-31.5	-8.4	5.4
C[C@H]1CN([C@@H](C)CO)C(=O)c2cccc(NC(=O)C3CCOCC3)c2O[C@H]1CN(C)C(=O)Nc1ccc2c(c1)OCO2	3.9	2.9	37.0*	·	-2.0	20.4
Cc1ccc(S(=O)(=O)N(C)C[C@@H]2Oc3ccc(NC(=O)CCC(F)(F)F)cc3C(=O)N([C@H](C)CO)C[C@@H]2C)cc1	-1.0	-14.2	46.6*	·	-3.3	-30.5
C[C@@H]1CN([C@@H](C)CO)C(=O)c2cc(NC(=O)Nc3ccc(C(F)(F)F)cc3)ccc2O[C@@H](C)CCCCO[C@H]1CN(C)C(=O)Nc1cccc2ccccc12	1.2	-0.3	·	·	12.2	5.6
CN(CC(=O)Nc1ccc(F)cc1)CC(=O)NC1CCCCC1	-3.0	-0.9	-6.9	11.2	25.2*	6.9
COc1cccc(CN(C)C(=O)[C@@H](Cc2ccccc2)NC(=O)[C@H]2O[C@@H](n3ccc(=O)[nH]c3=O)[C@H](O)[C@@H]2O)c1	-1.6	·	21.6*	·	3.9	·
C[C@@H]1CN([C@H](C)CO)C(=O)c2cc(C#CCN(C)C)cnc2O[C@@H]1CN(C)Cc1ccccn1	0.4	-19.1	14.8	·	1.3	-6.3
CN1OC[C@@H]2CN(Cc3cc(Cl)cc(Cl)c3)[C@H](c3cccc(-c4ccc(C#N)cc4)c3)C[C@@H]21	3.1	1.3	24.1*	-6.6	-10.2	22.3
CC(C)C[C@@H](COCc1ccc(C(F)(F)F)cc1)N1CCN(C(=O)c2ccc(C(F)(F)F)cc2)CCC1=O	9.6*	·	-12.8	·	2.3	·
COc1ccc(/C(C)=N/NC(=O)c2cccc(S(=O)(=O)N3CCCC3)c2)c(O)c1	9.8*	-3.4	2.4	-3.2	5.3	-5.5
O=c1oc(-c2ccccc2)cc2ccccc12	5.0	-1.1	-9.4	·	-3.6	9.7
O=C(C1CCCC1)N1CC2(C1)[C@@H](c1ccccc1)[C@@H](CO)N2Cc1ccc(Cl)cc1	0.3	·	-6.8	·	1.7	·

Source: PubChem (Broad Institute)
